Measured values reported in ChEMBL document CHEMBL1124957, “6-Benzoxazinylpyridazin-3-ones: potent, long-acting positive inotrope and peripheral vasodilator agents” (J Med Chem, 1990).
Each block holds one molecule with its values, some of them ahead of it.

How the values were obtained:
[1] = tested on: Canis familiaris; assay: Myocardial contractile force (CF) in dog after intravenous dose of 1.875 mg/kg; format: functional, Canis lupus familiaris, Myocardium
Outline: (§1)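 Anesthetized adult mongrel dogs (sodium pentobarbital 45 mg/kg ip), artificially respired; MAP from cannulated femoral artery, infusion into femoral vein. Dopamine standard (10–15 μg/kg/min, 3 min) checked inotropic responsiveness. Compounds dissolved in DMF, diluted to 10% final in saline; stepwise 3–4 increasing doses, each infused over 5 min after prior peak. CF, MAP, HR expressed as % change from predrug control vs cumulative dose.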

[2] = tested on: Canis familiaris; assay: Mean arterial blood pressure in dog following 1.875 mg/kg i.v. administration.; format: functional, Canis lupus familiaris; settings: route intravenous; outline: as §1
[3] = tested on: Canis familiaris; assay: Effective dose required to increase the myocardial contractile force (CF) 50% above base line when administered intravenously.; format: functional; settings: Canis lupus familiaris, Myocardium, iv
Outline: (§2)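 Dopamine standard (10–15 μg/kg/min, 3 min) checked inotropic responsiveness. Compounds dissolved in DMF, diluted to 10% final in saline; stepwise 3–4 increasing doses, each infused over 5 min after prior peak. CF, MAP, HR expressed as % change from predrug control vs cumulative dose.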

[4] = target: phosphodiesterase fraction III (Canis familiaris); assay: Inhibition of cardiac phosphodiesterase-3 isolated from canine heart.
[5] = tested on: Canis familiaris; assay: Heart rate in dog following 1.875 mg/kg i.v. administration.; format: functional, Canis lupus familiaris; settings: route intravenous; outline: as §1
[6] = tested on: Canis familiaris; assay: Heart rate (HR) in dog after intravenous dose of 0.470 mg/kg; format: functional, Canis lupus familiaris; settings: dose 0.47 mg/kg; outline: as §1
[7] = tested on: Canis familiaris; assay: Mean arterial blood pressure (MAP) in dog after intravenous dose of 0.470 mg/kg; format: functional, Canis lupus familiaris; set-up: unit: % change from predrug control; settings: dose 0.47 mg/kg; outline: as §1
[8] = tested on: Canis familiaris; assay: Intravenous dose required to increase contractile force (inotropic effect) by 50%; format: functional; settings: Canis lupus familiaris; outline: as §1
[9] = tested on: Canis familiaris; assay: Mean arterial blood pressure (MAP) in dog after intravenous dose of 0.188 mg/kg; format: functional, Canis lupus familiaris; outline: as §1
[10] = tested on: Canis familiaris; assay: Myocardial contractile force (CF) in dog after intravenous dose of 0.188 mg/kg; format: functional, Canis lupus familiaris, Myocardium; outline: as §1
[11] = tested on: Canis familiaris; assay: Heart rate (HR) in dog after intravenous dose of 0.188 mg/kg; format: functional, Canis lupus familiaris; outline: as §1
[12] = tested on: Canis familiaris; assay: Mean arterial blood pressure (MAP) in dog after intravenous dose of 0.075 mg/kg; format: functional, Canis lupus familiaris; outline: as §2
[13] = tested on: Canis familiaris; assay: Myocardial contractile force (CF) in dog after intravenous dose of 0.075 mg/kg; format: functional, Canis lupus familiaris, Myocardium; outline: as §2
[14] = Index of contractility was determined as the ratio of % of dP/dtmax in conscious dog after (po) administration of a dose of 0.01 mg/kg; format: functional
Outline: (§3)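 Conscious dogs, instrumented earlier with an LV Konigsberg pressure transducer through a left thoracotomy, with ≥1 week recovery and trained to lie quietly. LV dP/dtmax derived as the contractility index; baseline MAP, HR, dP/dtmax taken first. Compound suspended in 0.1% methylcellulose (10 mL) and given by gavage through a gastric tube. Response recorded as % change, also at 8 h.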

[15] = Index of contractility was determined as the ratio of % of dP/dtmax in conscious dog after (po) administration of 0.10 mg/kg; format: functional; settings: dose 0.1 mg/kg; outline: as §3
[16] = tested on: Canis familiaris; assay: Percent change in activity 8 hr after peroral administration in conscious dog at 0.30 mg/kg; format: functional, Canis lupus familiaris; settings: dose 0.3 mg/kg; route oral; outline: as §3
[17] = tested on: Canis familiaris; assay: Percent change in activity 8 hr after peroral administration in conscious dog at 0.10 mg/kg; format: functional, Canis lupus familiaris; settings: dose 0.1 mg/kg; route oral; outline: as §3
[18] = Index of contractility was determined as the ratio of % of dP/dtmax in conscious dog after (po) administration of 0.30 mg/kg; format: functional; settings: dose 0.3 mg/kg; outline: as §3
[19] = tested on: Canis familiaris; assay: Heart rate (HR) in dog after intravenous dose of 0.075 mg/kg; format: functional, Canis lupus familiaris; outline: as §2
[20] = tested on: Canis familiaris; assay: Myocardial contractile force (CF) in dog after intravenous dose of 0.470 mg/kg; format: functional, Canis lupus familiaris, Myocardium; settings: dose 0.47 mg/kg; outline: as §1
[21] = tested on: Canis familiaris; assay: Heart rate (HR) in dog after intravenous dose of 0.010 mg/kg; format: functional, Canis lupus familiaris; settings: dose 0.075 mg/kg, in the assay text read “0.075 mg/kg” for “0.010 mg/kg”; outline: as §1
[22] = tested on: Canis familiaris; assay: Mean arterial blood pressure (MAP) in dog after intravenous dose of 0.100 mg/kg; format: functional, Canis lupus familiaris; settings: dose 0.1 mg/kg; outline: as §1
[23] = tested on: Canis familiaris; assay: Heart rate (HR) in dog after intravenous dose of 0.100 mg/kg; format: functional, Canis lupus familiaris; settings: dose 0.1 mg/kg; outline: as §1
[24] = tested on: Canis familiaris; assay: Myocardial contractile force (CF) in dog after intravenous dose of 0.100 mg/kg; format: functional, Canis lupus familiaris, Myocardium; settings: dose 0.1 mg/kg; outline: as §1
[25] = organism: Canis familiaris; assay: Inotropic and enzyme inhibition effect on heart rate (HR); format: functional, Canis lupus familiaris

- IC50 [4]: 18 µM
SMILES: CN1C(=O)COc2ccc(C3=NNC(=O)CC3)cc21
- Activity [6]: 13
- ED50 [3]: 0.279 mg/kg
- Activity [7]: -4

- IC50 [4]: 36 µM
SMILES: CN1C(=O)C(C)(C)Oc2ccc(C3=NNC(=O)CC3)cc21
- Activity [1]: 125
- Activity [2]: -12
- ED50 [8]: 0.8 mg/kg
- Activity [5]: 8

- IC50 [4]: 0.3 µM
SMILES: CC1CC(=O)NN=C1c1ccc2c(c1)OCC(=O)N2 (centres undefined) [BEMORADAN]
- Activity [12]: -21
- Activity [13]: 127
- Ratio [14]: 43%
- ED50 [3]: 0.0054 mg/kg
- Ratio [15]: 85%
- Change [16]: 65%
- Change [17]: 31%
- Ratio [18]: 130%
- Activity [19]: 25

- IC50 [4]: 4 µM
SMILES: CC1CC(=O)NN=C1c1ccc2c(c1)OC(C)C(=O)N2 (centres undefined)
- Activity [12]: -17
- Activity [13]: 154
- ED50 [3]: 0.0054 mg/kg
- Activity [19]: 23

- IC50 [4]: 5 µM
SMILES: CC1CC(=O)NN=C1c1ccc2c(c1)NC(=O)C(C)O2 (centres undefined)
- Activity [6]: 18
- Activity [20]: 157
- ED50 [3]: 0.07 mg/kg
- Activity [7]: -10

- IC50 [4]: 23 µM
SMILES: CC1(C)Oc2ccc(C3=NNC(=O)CC3)cc2NC1=O
- Activity [1]: 113
- Activity [2]: -6
- ED50 [3]: 0.65 mg/kg
- Activity [5]: 14

- IC50 [4]: 7.5 µM
SMILES: Cc1cc(C2=NNC(=O)CC2C)c2c(c1)N(C)C(=O)CO2 (centres undefined)
- Activity [1]: 98
- Activity [2]: -17
- ED50 [3]: 0.75 mg/kg
- Activity [5]: 19

- IC50 [4]: 2 µM
SMILES: CC1CC(=O)NN=C1c1ccc2c(c1)NC(=O)CO2 (centres undefined)
- Activity [6]: 26
- ED50 [3]: 0.077 mg/kg
- Activity [7]: -14

- IC50 [4]: 5 µM
SMILES: CC1CC(=O)NN=C1c1ccc2c(c1)N(C(C)C)C(=O)C(C)O2 (centres undefined)
- Activity [1]: 83
- Activity [2]: -16
- ED50 [3]: 0.47 mg/kg
- Activity [5]: 8

- IC50 [4]: 6 µM
SMILES: CC1CC(=O)NN=C1c1ccc2c(c1)OC(C)(C)C(=O)N2C (centres undefined)
- Activity [12]: -14
- Activity [13]: 85
- ED50 [3]: 0.0217 mg/kg
- Activity [19]: 19

- IC50 [4]: 20 µM
SMILES: Cc1cc2c(cc1C1=NNC(=O)CC1C)NC(=O)CO2 (centres undefined)
- Activity [6]: 20
- ED50 [3]: 0.137 mg/kg
- Activity [7]: -4

- IC50 [4]: 6 µM
SMILES: CC1CC(=O)NN=C1c1ccc2c(c1)NCCO2 (centres undefined)
- Activity [6]: 44
- Activity [20]: 149
- ED50 [3]: 0.056 mg/kg
- Activity [7]: -11

- IC50 [4]: 4 µM
SMILES: CC1CC(=O)NN=C1c1ccc2c(c1)OC(C)(C)C(=O)N2 (centres undefined)
- Activity [12]: -28
- Activity [13]: 82
- ED50 [3]: 0.0162 mg/kg
- Activity [19]: 16

- IC50 [4]: 30 µM
SMILES: CC(=O)N1CCOc2ccc(C3=NNC(=O)CC3C)cc21 (centres undefined)
- Activity [6]: 35
- Activity [20]: 135
- ED50 [3]: 0.056 mg/kg
- Activity [7]: -31

- IC50 [4]: 8 µM
SMILES: CC1CC(=O)NN=C1c1ccc2c(c1)N(C1CCCC1)C(=O)C(C)O2 (centres undefined)
- Activity [1]: 36
- Activity [2]: -5
- ED50 [3]: > 1.88 mg/kg
- Activity [5]: 7

- IC50 [4]: 6 µM
SMILES: CC1CC(=O)NN=C1c1ccc2c(c1)N(C)C(=O)C(C)O2 (centres undefined)
- Activity [6]: 36
- ED50 [3]: 0.068 mg/kg
- Activity [7]: -15

- IC50 [4]: 4 µM
SMILES: CC1CC(=O)NN=C1c1ccc2c(c1)N(S(C)(=O)=O)CCO2 (centres undefined)
- Activity [6]: 17
- Activity [20]: 99
- ED50 [3]: 0.148 mg/kg
- Activity [7]: -1

Continued, molecule first:

SMILES: CCCCCN1N=C(c2ccc3c(c2)N(S(C)(=O)=O)CCO3)CCC1=O
- Activity [1]: 22
- Activity [2]: -6
- ED50 [3]: > 1.88 mg/kg
- IC50 [4]: 50 µM
- Activity [5]: -2

SMILES: C=CCN1N=C(c2ccc3c(c2)N(S(C)(=O)=O)CCO3)CCC1=O
- Activity [1]: 37
- Activity [2]: 4
- ED50 [3]: > 1.88 mg/kg
- Activity [5]: 10

SMILES: CC1Oc2ccc(C3=NNC(=O)CC3)cc2NC1=O (centres undefined)
- ED50 [3]: 0.49 mg/kg
- IC50 [4]: 14 µM
- Activity [5]: 24

SMILES: Cc1cc2c(c(C3=NNC(=O)CC3C)c1)OCC(=O)N2 (centres undefined)
- Activity [1]: 51
- Activity [2]: -15
- ED50 [3]: 1.8 mg/kg
- IC50 [4]: 28 µM
- Activity [5]: 8

SMILES: O=C1CCC(c2ccc(-n3ccnc3)cc2)=NN1 [IMAZODAN]
- Activity [9]: -4
- Activity [10]: 77
- Activity [11]: 8
- ED50 [3]: 0.0822 mg/kg

SMILES: CS(=O)(=O)N1CCOc2ccc(C3=NNC(=O)CC3)cc21
- Activity [1]: 76
- Activity [2]: -14
- ED50 [3]: 1.33 mg/kg
- IC50 [4]: 9.5 µM
- Activity [5]: 24

SMILES: CC1(C)C(=O)Nc2ccc(C3=NNC(=O)CC3)cc21 [INDOLIDAN]
- Activity [21]: 32
- Activity [12]: -27
- Activity [13]: 110
- ED50 [3]: 0.0084 mg/kg
- IC50 [4]: 7 µM

SMILES: Cc1[nH]c(=O)c(C#N)cc1-c1ccncc1 [MILRINONE]
- Activity [22]: -13
- Activity [23]: 15
- ED50 [3]: 0.022 mg/kg
- Activity [24]: 105

SMILES: CS(=O)(=O)N1CCOc2ccc(C3=NN(c4ccccc4)C(=O)CC3)cc21
- Activity [1]: 30
- Activity [2]: 9
- ED50 [3]: > 1.88 mg/kg
- IC50 [4]: 200 µM
- Activity [5]: 6

SMILES: O=C1CCC(c2ccc3c(c2)NCCO3)=NN1
- Activity [1]: 105
- Activity [2]: -17
- ED50 [3]: 0.62 mg/kg
- IC50 [4]: 50 µM
- Activity [5]: 15

SMILES: CN1N=C(c2ccc3c(c2)N(S(C)(=O)=O)CCO3)CCC1=O
- Activity [1]: 26
- Activity [2]: 0
- ED50 [3]: > 1.88 mg/kg
- IC50 [4]: 100 µM
- Activity [5]: 12

SMILES: CC(=O)N1CCOc2ccc(C3=NNC(=O)CC3)cc21
- Activity [1]: 121
- Activity [2]: -14
- ED50 [3]: 0.37 mg/kg
- IC50 [4]: 100 µM
- Activity [5]: 20

SMILES: Cc1cc(C2=NNC(=O)CC2)c2c(c1)N(C)C(=O)CO2
- Activity [20]: 73
- Activity [25]: 9
- ED50 [3]: 0.258 mg/kg
- IC50 [4]: 26 µM
- Activity [7]: 1

SMILES: O=C1CCC(c2ccc3c(c2)NC(=O)CO3)=NN1
- ED50 [3]: 0.7 mg/kg
- IC50 [4]: 630 µM
- Activity [5]: 9

SMILES: Cc1cc2c(c(C3=NNC(=O)CC3)c1)OCC(=O)N2
- Activity [1]: 32
- Activity [2]: -12
- ED50 [3]: > 1.88 mg/kg
- IC50 [4]: 31 µM
- Activity [5]: 2
